Experiment: Toxicity liver stage against HepG2, at 10uM
Assay type: cell-based
Parameters: test concentration 10 uM, cell line HepG2-A16-CD81EGFP
Settings: human, HepG2-A16-CD81EGFP cells; read-out: INHIBITION
Procedure, shortened: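 Uninfected HepG2-A16-CD81EGFP cells, 3 × 10^3 per well, 1536-well, plated on prespotted compound at 10 μM final, parasite-free screening media added to match infected plates; puromycin 10 μM positive, DMSO 0.5% negative; run in parallel with 48 h PbLuc assay at 37 °C, 5% CO2; viability by CellTiter-Glo luminescence, normalized to controls.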

Compound	cytotoxicity at 10 µM [%]
Cn1c(=O)c2c(c3ccccc31)OC(C)(C)CC2	17.8
Cn1nnc(NCc2ccccc2OCc2ccc(Cl)cc2)n1	2.71
COc1ccc(CN2CCCCCC2c2cccs2)c(O)c1 (configuration not stated)	3.6
Cn1ccnc1SC1CCc2ccccc2NC1=O (configuration not stated)	-8.75
CN(C)CC1CSCCCN1C(=O)c1cccc(C(F)(F)F)c1 (configuration not stated)	-5.03
CC(=O)N1Cc2nccn2CC(CNC(=O)c2cnccn2)C1 (configuration not stated)	-144
CC(C)NC(=O)C1CN(C(N)=O)Cc2ccnn2C1 (configuration not stated)	-8.68
CC(C)N1CCN(C(=O)c2[nH]nnc2Nc2ccccc2F)CC1	6.36
CCc1cc(=O)n(CC(=O)N2CCCC2)c(-c2ccccc2)n1	7.25
CCn1cc(-c2nn3c(C(F)(F)F)nnc3s2)c(C)n1	13.5
CC(CNC(=O)c1cc(C2CC2)nc2c1cnn2C)Cn1cccn1 (configuration not stated)	3.49
COc1ccc(CCc2nnc(NC(=O)C3CC34CCC4)s2)cc1OC (configuration not stated)	-0.095
CC(=O)N1CCC(Cc2nccnc2-c2ccnn2C)CC1	-7.3
O=C(O)c1ccc(=O)n(CC(c2ccc(Cl)cc2)N2CCOCC2)c1 (configuration not stated)	2.91
CCNC(=O)Nc1ncc(-c2cccnc2)s1	14.6
Cc1ncc(CNC(=O)CCc2c(C)noc2C)c(C2CCCN2C)n1 (configuration not stated)	-8.86
CC(C)OCCS(=O)(=O)N1CCN(Cc2cccn2C)CC1	-17.3
O=C(NCc1ccnc(OCC(F)(F)F)c1)NCC1COCCO1 (configuration not stated)	1.81
CC(C(=O)N1CCCC1)S(=O)(=O)Cc1noc(C(C)(C)C)n1 (configuration not stated)	-1.1
Cc1nccc(CNC(=O)NC(c2ncc(C)s2)C2CC2)n1 (configuration not stated)	-0.898
CCOCCN1CCN(c2ncccc2C#N)CC1CC (configuration not stated)	5.94

Compound	cytotoxicity at 10 µM [%]
O=C(NCC1CCS(=O)(=O)C1)N(Cc1ccccn1)C1CC1 (configuration not stated)	-129
CC(=O)N1CCC(NC(=O)Cc2nc3nc(C)cc(C)n3n2)CC1	8.52
O=C(Nc1ccccn1)c1ccc(F)c(S(=O)(=O)NC2CC2)c1	4.37
CN(C)C1Cc2ccccc2N(S(=O)(=O)c2cccc(C#N)c2)C1 (configuration not stated)	9.89
CCNC(=O)Cc1ccc(NC(=O)NC(CC)c2ccncc2)cc1 (configuration not stated)	-3
O=C(c1cc(Cl)c2c(c1)OCO2)N1CCN(c2cnccn2)CC1	6.76
Cc1ccccc1C(=O)NCC(O)c1ccc(F)c(F)c1 (configuration not stated)	-10.1
Cc1ccccc1-c1cc(NC(=O)NC2CC2)n(CCO)n1	8.09
CCN(CC)c1ccc(NS(=O)(=O)c2cnn(CC)c2)cn1	3.07
CC(NC(=O)Nc1nnc(-c2ccccn2)s1)C(=O)OC(C)(C)C (configuration not stated)	-6.87
Cc1ccc(-c2ncc(CN3CCOC(c4ccco4)C3)s2)o1 (configuration not stated)	4.37
CN(C)CC(NC(=O)c1ccn(C)c(=O)c1)c1ccccc1 (configuration not stated)	-5.85
CSc1ccc(NC(=O)COCc2ccccc2)nc1	7.01
CN(C)C(=O)CN1CCN(c2cc(N3CCCC3CO)ncn2)CC1 (configuration not stated)	-1.49
CS(=O)(=O)NCCc1cccc2cccnc12	18.3
CS(=O)(=O)N1CCN(C(=O)c2[nH]c3ccc(Cl)cc3c2Cl)CC1	24.6
O=C(NCCc1nncn1C1CC1)c1cnn(Cc2ccccc2)c1	-2.36
CC(C)c1ocnc1C(=O)N1CCC(=O)Nc2cccnc21	1.15
Cc1cc(C)c(CNC(=O)NCc2nnc3n2CCCCC3)c(=O)[nH]1	-1.34
Cc1noc(CNc2ccccc2N2CCCCC2)n1	-25.4
COC(=O)c1cccc(S(=O)(=O)NC(=O)c2ccccc2F)c1	5.79

Compound	cytotoxicity at 10 µM [%]
CCCn1c(O)nnc1SCC1OCCc2ccccc21 (configuration not stated)	4.32
CC(C)CC(C(=O)N1CCCSCC1)N1CCCCC1=O (configuration not stated)	-11
NC(=O)C1CCN(Cc2cccc(NC(=O)c3ccsc3)c2)CC1	18.7
Cn1cnc(-c2nc(C(=O)NCC3CCCO3)c3ccccn23)c1 (configuration not stated)	-109
Cc1cccc(C(=O)N2CC[C@@H]3CN(c4ncccn4)CCO[C@@H]3C2)c1	-71.6
CCN1C(=O)[C@]2(CC[C@@H]3CN(S(=O)(=O)CC(C)C)C[C@@H]32)N=C1C	-78.2
Cn1cc(C[C@H]2[C@@H](O)CCN2C(=O)c2ccc[nH]2)cn1	-71.2
CCc1ccc(CN(C)c2ccc(-c3nc(COC)no3)cn2)nc1	-2.68
Cc1n[nH]c(SCC(=O)N[C@@H](C)C(N)=O)n1	8.07
O=C(CC1COCCN1)N1CCC(N2CCc3ccccc3C2)CC1 (configuration not stated)	-176
CN(C)c1nc2c(c(=O)[nH]1)CCN(C(=O)c1ccc(=O)[nH]c1)C2	10.2
Cc1nnc(CN(CCc2ccccc2)C2CCN(C)CC2)s1	0.219
CCn1nc(C)c(C(=O)N2C[C@@H](CN(C)C)[C@@H](CO)C2)c1C	0.44
C=C(C)COc1cccc(CN(CC)Cc2noc(C)n2)c1	-12
COc1cccc2c1OCC(CNC(=O)Cn1ccnc1C)C2 (configuration not stated)	-150
CCCn1c(C)c(CC(=O)NC(C)(C)CO)c2c1CC(C)(C)CC2=O	-8.97
CCc1nc(C)c(CN2CCN(c3ncnc4c(C)csc34)CC2)[nH]1	17.6
Cc1cccc(C(C(=O)N2CC(c3ccccn3)C2)N(C)C)c1 (configuration not stated)	-13.1
CN(CCCc1nccn1C)C(=O)C1CCN(C(=O)C2CCC2)CC1	-7.12
Cc1cncc(C(=O)N2CCCC(O)(CN3CCCC3)C2)c1 (configuration not stated)	10.1
COc1cc2cc(C(=O)NC(C)C(=O)O)n(C)c2c(OC)c1OC (configuration not stated)	-162

Compound	cytotoxicity at 10 µM [%]
Cc1nc2c(c(=O)n1C)CCN(C(=O)CCc1ccccn1)CC2	14
CC(C)n1cnnc1CN(C)C(=O)C1CCCN(CC(N)=O)C1 (configuration not stated)	1.05
CC(C)NC(=O)[C@@H]1C[C@H](N)CN1C(=O)c1cc2c([nH]c1=O)CCCC2	10.5
COc1ccc2c(c1)OCC(CNC(=O)c1ccncc1)C2 (configuration not stated)	-8.63
CS(=O)(=O)N1CCCC(C(=O)Nc2cnn(COCC(F)(F)F)c2)C1 (configuration not stated)	-11.5
CNc1cc(C2CCCN2C(=O)c2ccc3oc(=O)n(C)c3c2)ccn1 (configuration not stated)	1.68
Cc1cncc(C2CCCN(C(=O)c3cccn3C)C2)n1 (configuration not stated)	2.14
CC(C)c1ccc(OCCC(=O)N2CCCC(C(N)=O)C2)cc1 (configuration not stated)	-11.7
Cc1cnc(CN2CCCC2c2noc(C)n2)cn1 (configuration not stated)	3.78
CCC(CC)NC(=O)Cn1nc(C)nc1-c1ccccc1	-7.22
Cc1cc(C(=O)N2CCCC(n3cncn3)C2)c(C)n1C1CC1 (configuration not stated)	-3.32
CCn1c(C)nnc1CN(C)C1CCN(CCc2ccncc2)C1 (configuration not stated)	3.97
COCCNC(=O)C(C)N1CCN(C)CC1 (configuration not stated)	-1.21
CC(C)CCN1CCC2(CCCN(c3nncs3)C2)C1 (configuration not stated)	-139
O=C(c1ccno1)N1CC[C@@H]2O[C@H](COCCN3CCCC3)CC[C@@H]21	-79.1
O=C(N1CCCC1)N1CC[C@H]2OCC[C@@]2(COc2ncccc2F)C1	-151
Cc1nc(N2CCCC2)nc2c1CCN(Cc1ccsc1)CC2	-106
CN(C)[C@@H]1CCN(C(=O)CC2CC2)[C@H]1Cc1cnn(C)c1	-67.3
CC(=Cc1ccccc1)CNCc1cccc(C(N)=O)c1	6.03

From ChEMBL document CHEMBL4513216, “Probing the Open Global Health Chemical Diversity Library for Multistage-Active Starting Points for Next-Generation Antimalarials” (ACS Infect Dis, 2020)
